Data set [1] has as its system Plasma. In words: Drug metabolism in mouse plasma assessed as 4-HO-IFO level measured after 2 to 24 hrs by HPLC-MS/MS method. It counts as ADME, cell-free. In outline: (§1)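 Prodrugs, from acetonitrile stocks as bulk form or nano-assemblies, were incubated in mouse plasma at 37 °C for up to 24 h. 4-HO-IFO was trapped as its semicarbazone with semicarbazide (2 M in pH 7.4 buffer). It was quantified alongside the parent by isocratic C18 HPLC-ESI(+)-MS/MS with MRM, using hexamethyl phosphoramide as internal standard, over 50–5000 ng/mL. Results are given in ng/mL.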

For data set [2], the system named is Plasma. In words: Drug metabolism in mouse plasma assessed as 4-HO-IFO release measured after 0.5 hrs by HPLC-MS/MS method. It counts as ADME, cell-free. In outline: as §1
The subject of data set [3] is Plasma. In words: Drug metabolism in mouse plasma assessed as 4-HO-IFO level measured after 2 hrs by HPLC-MS/MS method. Type of data set: ADME, cell-free. In outline: as §1
Data set [4] relates to A673. In words: Cytotoxicity against human A673 cells after 96 hrs by MTS assay. It counts as functional, cell-based. The conditions noted are these: A673, 96 h. In outline: (§2)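 Human Ewing sarcoma A673 and rhabdomyosarcoma RMS-1 cells were grown in DMEM or RPMI with 10% FCS, penicillin and streptomycin at 37 °C under 5% CO2. […] MTS was then added for 2–5 h and absorbance read at 490 nm. Six replicates per concentration; IC50 versus untreated cells.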
In general terms: Tetrazolium dyes change colour on reduction, which living cells bring about.

The nature of data set [5]: Cytotoxicity against human RMS1 cells after 96 hrs by MTS assay. It counts as functional, cell-based. The following applies: RMS1, 96 h. Summed up: as §2
In data set [6] the test system is KB. The experiment in a line: Cytotoxicity against human KB cells. It counts as functional, cell-based. Summed up: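 KB3.1 was one of 12 human lines tested with nano-assembly formulations. Cells were seeded, then exposed after 24 h to 0.1–200 µM in DMEM or RPMI with 10% FBS at 37 °C and 5% CO2 for 72 h. MTS was read at 490 nm after 2–5 h. Six replicates per concentration; IC50 relative to untreated cells.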

Data set [7] is described as follows: Cytotoxicity against human RMS1 cells after 72 hrs by MTS assay. The following applies: RMS1, 72 h. Type of data set: functional, cell-based. In outline: as §2
The subject of data set [8] is A673. The experiment in a line: Cytotoxicity against human A673 cells after 72 hrs by MTS assay. It counts as functional, cell-based. The conditions noted are these: A673, 72 h. In outline: as §2
In data set [9] the test system is Plasma. In words: Drug metabolism in mouse plasma assessed as 4-HO-IFO release measured after 4 hrs by HPLC-MS/MS method. It counts as ADME, cell-free. In outline:
as §1

The subject of data set [10] is Plasma. The experiment in a line: Drug metabolism in mouse plasma assessed as 4-HO-IFO release measured after 2 hrs by HPLC-MS/MS method. Type of data set: ADME, cell-free. In outline: as §1
Data set [11] relates to Plasma. In words: Drug metabolism in mouse plasma assessed as 4-HO-IFO level measured after 6 hrs by HPLC-MS/MS method. Type of data set: ADME, cell-free. In outline:
as §1

Each structure is given as a SMILES string.

With `CC(C)=CCC/C(C)=C/CC/C(C)=C/COC1CCOP(=O)(NCCCl)N1CCCl` (mixture of isomers), the Stability entry in [1] was “Stable”. For the same molecule, the Drug metabolism is 700 ng/mL in [2] and “metabolite_detected” in [3].
As for `CC(C)CCCC(C)CCOC1CCOP(=O)(NCCCl)N1CCCl` (configuration not stated), in [1], the Stability entry is on record as “Stable”. Moreover, the Drug metabolism in [2] is 200 ng/mL; in [3] it was “metabolite_detected”. For the same molecule, the IC50 – broadly, the concentration needed to halve the response being measured – in data set [4] worked out at 24.5 µM; in [5], 11.3 µM.
In data set [6], `CO[C@H]1CCOP(=O)(NCCCl)N1CCCl` (some centres not stated) yielded an IC50 of 22 µM.
Turning to `CCCCCOC1CCOP(=O)(NCCCl)N1CCCl` (mixture of isomers), the IC50 in [7] was 5.3 µM; in [8] it was 17.7 µM.
In data set [6], `CO[C@@H]1CCOP(=O)(NCCCl)N1CCCl` (some centres not stated) returned an IC50 of 20 µM. In other words, the double-digit micromolar range.
Take `CC(C)=CCC/C(C)=C/COC1CCOP(=O)(NCCCl)N1CCCl` (mixture of isomers): the figures for the IC50 in [7] and in data set [8] were 9.3 µM and 25.3 µM, respectively. The Stability entry in data set [1] was “Stable”. In addition, the values for the Drug metabolism in data set [9] and in data set [3] were 350 ng/mL and “metabolite_detected”, respectively.
Regarding `COC1CCOP(=O)(NCCCl)N1CCCl` (mixture of isomers), the IC50 in data set [7] was found to be 3.8 µM; in [8] it was 1.5 µM. The values for the Drug metabolism result in [3], in data set [10] and in data set [11] were “metabolite_detected”, 1250 ng/mL and “metabolite_detected”, respectively.

The values are drawn from ChEMBL document CHEMBL3393029, “Preactivated oxazaphosphorines designed for isophosphoramide mustard delivery as bulk form or nanoassemblies: synthesis and proof of concept” (J Med Chem, 2015).
